From ChEMBL document CHEMBL1139359, “Novel chemotactic For-Met-Leu-Phe-OMe (fMLF-OMe) analogues based on met residue replacement by 4-amino-proline scaffold: synthesis and bioactivity” (2009) come the findings set out here.

The subject of assay [1] is Neutrophil. As to the kind of experiment: Induction of chemotactic activity in human neutrophil assessed as chemotactic index at 1 nM. The format is functional. A digest of the protocol:
(§1)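 Neutrophils from healthy donors were purified by dextran sedimentation, Ficoll-Paque centrifugation and hypotonic red-cell lysis, then held in KRPG pH 7.4. Peptide placed in lower well of a 48-well microchemotaxis chamber, diluted in KRPG with 1 mg/mL BSA, tested at 10^–13 to 10^–5 M. Migration into filter scored by leading-front method. C.I. = (test − buffer migration)/buffer migration. Mean of six experiments run in duplicate.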

In assay [2] the test system is Neutrophil. As to the kind of experiment: Induction of superoxide anion radicals production in human neutrophil at 10 uM. The format is functional. A digest of the protocol:
(§2)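 Donor neutrophils (dextran/Ficoll/hypotonic lysis, KRPG pH 7.4) pretreated with 5 µg/mL cytochalasin B for 5 min. Peptide then added at 10^–10–5·10^–5 M at 37 °C in microplate reader. Cytochrome c reduction read as absorbance difference 550 vs 468 nm (absorptivity 18.5 mmol^–1 cm^–1). Expressed as net nmol O2− per 10^6 cells per 5 min, mean of six experiments in duplicate.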

For assay [3], the system named is Neutrophil. As to the kind of experiment: Induction of lysozyme release in human neutrophil at 1 uM. The format is functional. The method in brief:
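Cells at 3×10^6/well, in triplicate wells, preincubated with 5 µg/mL cytochalasin B at 37 °C for 15 min, then peptide (final 10^–10–5·10^–5 M) for 15 min. Plates spun 400g for 5 min. Supernatant lysozyme measured nephelometrically as rate of Micrococcus lysodeikticus cell-wall lysis at 465 nm. Expressed as net % of total content released by 0.1% Triton X-100. Mean of five experiments in duplicate.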

Assay [4] concerns Neutrophil. Description: Inhibition of fMLF-OMe-induced chemotactic index in human neutrophil at 100 uM. Format: functional. More on the design: Activity: scale not given: the % may be the effect or the level left. The conditions noted are these: for inhibition at 100 µM: Homo sapiens, Neutrophil. The method in brief:
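Human neutrophils, chemotaxis toward 10 nM fMLF-OMe in microchemotaxis chamber, measured with increasing concentrations of test peptide. Inhibition scored on chemotactic index (test − buffer migration over buffer migration), with migration assessed by leading-front method.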

In assay [5] the test system is Neutrophil. Description: Inhibition of fMLF-OMe-induced superoxide anion radicals production in human neutrophil. Format: functional, cell-based.
The subject of assay [6] is Neutrophil. Description: Induction of chemotactic activity in human neutrophil at 0.1 nM. The format is functional. A digest of the protocol:
as §1

Assay [7] relates to Neutrophil. Description: Inhibition of fMLF-OMe-induced lysozyme release in human neutrophil assessed as lysis of Micrococcus lysodeikticus cell wall by nephelometry. Format: functional, cell-based.
Assay [8] has as its system Neutrophil. As to the kind of experiment: Induction of superoxide anion radicals production in human neutrophil at 1 uM. Format: functional. A digest of the protocol: as §2

Molecules are shown by their SMILES. The source made the active and inactive calls. The calls are words filed in the database; no cut-off is given here.

Consider `COC(=O)[C@H](Cc1ccccc1)NC(=O)[C@H](CC(C)C)NC(=O)[C@@H]1C[C@@H](NC=O)CN1C(=O)OC(C)(C)C`, for which the Activity in the assay on Neutrophil [1] is 0.4; in the assay with Neutrophil [2] it was 1 nmol; with Neutrophil [3] it was 13%; in the assay on Neutrophil [4], 73%. Further, the result with Neutrophil [5] was inactive.

As to `COC(=O)[C@H](Cc1ccccc1)NC(=O)[C@H](CC(C)C)NC(=O)[C@@H]1C[C@H](NC=O)CN1C=O`, the Activity turned out to be 0.7 in the assay with Neutrophil [6], 4 nmol in the assay on Neutrophil [2] (in the assay text read “1 uM” for “10 uM”) and 24% in the assay on Neutrophil [3]. In the assay with Neutrophil [7], the result was inactive.

For `COC(=O)[C@H](Cc1ccccc1)NC(=O)[C@H](CC(C)C)NC(=O)[C@@H]1C[C@H](NC=O)CN1C(=O)OC(C)(C)C`, the Activity in the assay on Neutrophil [1] was found to be 0.34; in the assay with Neutrophil [2], 2 nmol; in the assay on Neutrophil [3] it was 12%. Further, the outcome in the assay with Neutrophil [5] was inactive.

In the case of `COC(=O)[C@H](Cc1ccccc1)NC(=O)[C@H](CC(C)C)NC(=O)[C@H](CCSC)NC=O`, the Activity worked out at 1.1 with Neutrophil [1], 52 nmol with Neutrophil [8] and 60% in the assay on Neutrophil [3].

For `COC(=O)[C@H](Cc1ccccc1)NC(=O)[C@H](CC(C)C)NC(=O)[C@@H]1C[C@@H](NC=O)CN1C=O`, the Activity in the assay with Neutrophil [6] is 0.75; with Neutrophil [8], 5 nmol; in the assay on Neutrophil [3], 15%. Further, the result with Neutrophil [7] was inactive.

As a reminder, the inhibition is the relative decrease from the control value, in per cent. As for `COC(=O)[C@H](Cc1ccccc1)NC(=O)[C@H](CC(C)C)NC(=O)[C@@H]1C[C@H](NC(=O)OC(C)(C)C)CN1C(=O)OC(C)(C)C`, the Activity in the assay with Neutrophil [1] was found to be 0.4; in the assay on Neutrophil [2], 14.6 nmol; in the assay on Neutrophil [3], 12%. In addition, at 100 µM the inhibition with Neutrophil [4] was 60%. Also, the result in the assay on Neutrophil [7] was inactive.

On to `COC(=O)[C@H](Cc1ccccc1)NC(=O)[C@H](CC(C)C)NC(=O)[C@@H]1C[C@@H](NC(=O)OC(C)(C)C)CN1C(=O)OC(C)(C)C`, for which the Activity stood at 0.45 with Neutrophil [6], 2 nmol with Neutrophil [2] and 18% in the assay on Neutrophil [3]. In the assay with Neutrophil [4], this compound showed an inhibition at 100 µM of 60%. The outcome in the assay on Neutrophil [7] was inactive.
